Test results: ChEMBL document CHEMBL4024711, “Design, synthesis and biological evaluation of novel nitric oxide-donating protoberberine derivatives as antitumor agents” (Eur J Med Chem, 2017)
The source made the active and inactive calls. No cut-off for these calls is given here.

Assays:
Mus musculus [1] = assay: Toxicity in ICR mouse xenografted with […] cells assessed as body weight at 15 mg/kg, iv administered once daily for 21 days measured post last dose (reference value: 26 +/- 0.6 g); assay type: organism-based; details: in vivo, 504 h
HepG2 [2] = assay: Disruption of mitochondrial membrane potential in human HepG2 cells assessed as intact mitochondrial membrane at 0.5 uM after 72 hrs by JC1 staining based flow cytometric method (reference value: 96.94%); assay type: functional
Outline: (§1)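 HepG2 cells were exposed to 0, 0.5, 1 or 2 μM for 72 h, washed in PBS, and resuspended in JC-1 incubation buffer at 37 °C for 15 min. The fractions of cells with healthy or collapsed mitochondrial membrane potential were determined by flow cytometry.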

HepG2 [3] = assay: Disruption of mitochondrial membrane potential in human HepG2 cells assessed as collapse of the mitochondrial membrane potential at 0.5 uM after 72 hrs by JC1 staining based flow cytometric method (reference value: 3.05%); assay type: functional; outline: as §1
HepG2 [4] = assay: Induction of apoptosis in human HepG2 cells assessed as necrotic cells at 2 uM after 72 hrs by Annexin V-APC/7-AAD staining based flow cytometric method (reference value: 2.44%); assay type: functional
HepG2 [5] = assay: Induction of apoptosis in human HepG2 cells assessed as early apoptotic cells at 1 uM after 72 hrs by Annexin V-APC/7-AAD staining based flow cytometric method (reference value: 2.06%); assay type: functional
HL-60 = assay: Cytotoxicity against human HL60 cells after 72 hrs by MTT assay; assay type: functional, cell-based; details: HL-60, 72 h
Outline: (§2)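 MTT assay. Cells were plated and grown 24 h at 37 °C, 5% CO2, then exposed to compound in medium with 0.1% DMSO for 72 h. MTT (5 mg/mL in PBS) was added for 4 h and absorbance read at 490 nm. IC50 was taken from dose-response curves; at least three independent experiments.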

HepG2 [6] = assay: Cell cycle arrest in human HepG2 cells assessed as accumulation at G2 phase at 1 uM after 72 hrs by propidium iodide staining based flow cytometric method (reference value: 17.45%); assay type: functional
Outline: (§3)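 HepG2 cells were seeded and grown 24 h at 37 °C, 5% CO2. They were then exposed to 0, 0.5, 1 or 2 μM for 72 h, fixed in 70% ethanol at 4 °C for 12 h, and stained with RNase A plus propidium iodide for 30 min. DNA content was measured by flow cytometry to give the cell-cycle phase distribution.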

HepG2 [7] = assay: Induction of apoptosis in human HepG2 cells assessed as live cells at 0.5 uM after 72 hrs by Annexin V-APC/7-AAD staining based flow cytometric method (reference value: 94.99%); assay type: functional
HepG2 [8] = assay: Cell cycle arrest in human HepG2 cells assessed as accumulation at S phase at 2 uM after 72 hrs by propidium iodide staining based flow cytometric method (reference value: 25.78%); assay type: functional; outline: as §3
[9] = Induction of NO release assessed as nitrite formation in PBS at 100 uM up to 300 mins by Griess assay
Outline: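 Compound at 100 μM was incubated at 37 °C in PBS, pH 7.4, containing 2% DMSO and 5.0 mM L-cysteine, in acellular or HepG2 cell lysates, and sampled over time. Samples were mixed with Griess reagent at 37 °C for 15 min and read at 540 nm. Nitrite was quantified against a sodium nitrite standard curve, in triplicate.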

H22 = assay: Antitumor activity against […] H22 cells xenografted in ICR mouse assessed as tumor weight at 15 mg/kg, iv administered once daily for 21 days measured post last dose (reference value: 4.38 +/- 0.16 g); assay type: functional
HepG2 [10] = assay: Induction of apoptosis in human HepG2 cells assessed as early apoptotic cells at 0.5 uM after 72 hrs by Annexin V-APC/7-AAD staining based flow cytometric method (reference value: 2.06%); assay type: functional
HepG2 [11] = assay: Induction of apoptosis in human HepG2 cells assessed as necrotic cells at 1 uM after 72 hrs by Annexin V-APC/7-AAD staining based flow cytometric method (reference value: 2.44%); assay type: functional
Mus musculus [12] = assay: Toxicity in ICR mouse xenografted with […] cells assessed as body weight at 30 mg/kg, iv administered once daily for 21 days measured post last dose (reference value: 26 +/- 0.6 g); assay type: organism-based; details: in vivo, 504 h
HepG2 [13] = assay: Cytotoxicity against human HepG2 cells after 72 hrs by MTT assay; assay type: functional, cell-based; details: HepG2, 72 h; outline: as §2
HepG2 [14] = assay: Disruption of mitochondrial membrane potential in human HepG2 cells assessed as intact mitochondrial membrane at 2 uM after 72 hrs by JC1 staining based flow cytometric method (reference value: 96.94%); assay type: functional; outline: as §1
HepG2 [15] = assay: Induction of apoptosis in human HepG2 cells assessed as necrotic cells at 0.5 uM after 72 hrs by Annexin V-APC/7-AAD staining based flow cytometric method (reference value: 2.44%); assay type: functional
SMMC-7721 = assay: Cytotoxicity against human SMMC7721 cells after 72 hrs by MTT assay; assay type: functional, cell-based; details: SMMC-7721, 72 h; outline: as §2
HepG2 [16] = assay: Cytotoxicity against human HepG2 cells at 2 uM after 72 hrs by MTT assay; assay type: functional, cell-based
Outline: (§4)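 HepG2 cells were pretreated for 2 h with graded concentrations of carboxy-PTIO (an NO scavenger), or left unpretreated. They were then exposed to 2 μM compound for 72 h, and growth was assessed by MTT. Mean ± SD, n=3.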

HepG2 [17] = assay: Induction of apoptosis in human HepG2 cells assessed as live cells at 2 uM after 72 hrs by Annexin V-APC/7-AAD staining based flow cytometric method (reference value: 94.99%); assay type: functional
HepG2 [18] = assay: Induction of apoptosis in human HepG2 cells assessed as late apoptotic cells at 2 uM after 72 hrs by Annexin V-APC/7-AAD staining based flow cytometric method (reference value: 0.51%); assay type: functional
L02 = assay: Cytotoxicity against human LO2 cells after 72 hrs by MTT assay; assay type: cell-based; details: L02, 72 h; outline: as §2
HepG2 [19] = assay: Induction of apoptosis in human HepG2 cells assessed as early apoptotic cells at 2 uM after 72 hrs by Annexin V-APC/7-AAD staining based flow cytometric method (reference value: 2.06%); assay type: functional
HepG2 [20] = assay: Cell cycle arrest in human HepG2 cells assessed as accumulation at G2 phase at 0.5 uM after 72 hrs by propidium iodide staining based flow cytometric method (reference value: 17.45%); assay type: functional; outline: as §3
HepG2 [21] = assay: Cell cycle arrest in human HepG2 cells assessed as accumulation at G1 phase at 0.5 uM after 72 hrs by propidium iodide staining based flow cytometric method (reference value: 56.77%); assay type: functional; outline: as §3
HepG2 [22] = assay: Disruption of mitochondrial membrane potential in human HepG2 cells assessed as intact mitochondrial membrane at 1 uM after 72 hrs by JC1 staining based flow cytometric method (reference value: 96.94%); assay type: functional; outline: as §1
HepG2 [23] = assay: Induction of apoptosis in human HepG2 cells assessed as late apoptotic cells at 1 uM after 72 hrs by Annexin V-APC/7-AAD staining based flow cytometric method (reference value: 0.51%); assay type: functional
HepG2 [24] = assay: Cytotoxicity against human HepG2 cells at 2 uM after 72 hrs in presence of NO scavenger PTIO by MTT assay; assay type: functional, cell-based; outline: as §4
HepG2 [25] = assay: Cell cycle arrest in human HepG2 cells assessed as accumulation at G1 phase at 2 uM after 72 hrs by propidium iodide staining based flow cytometric method (reference value: 56.77%); assay type: functional; outline: as §3

## COc1cc2c(cc1OC)-c1c(Br)c3ccc(OC)c(OCCCCCCCCO[N+](=O)[O-])c3c[n+]1CC2.[Br-]
Mus musculus [1]
  Activity: 25.4 g
HepG2 [2]
  Activity: 87.9%
HepG2 [3]
  Activity: 12.1%
HepG2 [4]
  Activity: 4.43%
HepG2 [5]
  Activity: 22.97%
HL-60
  IC50: 1260 nM
HepG2 [6]
  Activity: 29.57%
HepG2 [7]
  Activity: 85.1%
HepG2 [8]
  Activity: 24.23%
[9]
  Activity: Active
H22
  Activity: 2.37 g
HepG2 [10]
  Activity: 11.02%
HepG2 [11]
  Activity: 4.32%
Mus musculus [12]
  Activity: 25.2 g
HepG2 [13]
  IC50: 1360 nM
HepG2 [14]
  Activity: 59.5%
HepG2 [15]
  Activity: 1.49%
SMMC-7721
  IC50: 1210 nM
HepG2 [16]
  Activity: Active
HepG2 [17]
  Activity: 44.44%
HepG2 [18]
  Activity: 10.01%
L02
  IC50: 28900 nM
HepG2 [19]
  Activity: 41.13%
HepG2 [20]
  Activity: 23.38%
HepG2 [21]
  Activity: 51.14%
HepG2 [22]
  Activity: 74.5%
HepG2 [23]
  Activity: 9.11%
HepG2 [24]
  Activity: inactive
HepG2 [25]
  Activity: 34.32%
